Data published in ChEMBL document CHEMBL4152256, “Structure-activity relationship of new antimalarial 1-aryl-3-susbtituted propanol derivatives: Synthesis, preliminary toxicity profiling, parasite life cycle stage studies, target exploration, and targeted delivery” (Eur J Med Chem, 2018).

Tests used:
Plasmodium falciparum [1] = assay: Antiplasmodial activity against chloroquine-sensitive Plasmodium falciparum 3D7 by [3H]-hypoxanthine incorporation assay; type: functional, organism-based; details: Plasmodium falciparum, 3D7
How it was run: (§1)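 Blood-stage P. falciparum 3D7 and FCR-3 were tested by a modified [3H]-hypoxanthine incorporation assay. Chloroquine was the reference in all runs.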

[2] = Solubility of the compound in DSPC:cholesterol:DSPE-PEG2000-Mal:DOPE-Rho lipid mixture at 250 uM; type: physicochemical
How it was run: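 Compound added at 250 µM drug to the initial liposome lipid mixture (10 mM total lipid); precipitation and UV-visible absorbance above 300 nm assessed after encapsulation, removal of unencapsulated material and extraction with 1% w/v SDS in RPMI-A.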

Plasmodium falciparum [3] = assay: Antiplasmodial activity against multidrug-resistant Plasmodium falciparum FCR-3 by [3H]-hypoxanthine incorporation assay; type: functional, organism-based, FCR-3/Gambia; details: Plasmodium falciparum, FCR-3/Gambia; how it was run: as §1
[4] = Selectivity index, ratio of CC50 for human HepG2A16 cells by MTT assay to IC50 for multidrug-resistant Plasmodium falciparum FCR-3; type: toxicity; details: HepG2A16 cells, read-out: Ratio CC50/IC50
How it was run: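 HepG2-A16 human hepatoma cells were tested by MTT viability assay to give CC50. Blood-stage activity was measured against the multidrug-resistant P. falciparum FCR-3 strain by [3H]-hypoxanthine incorporation to give IC50. SI = CC50 HepG2 / FCR-3 IC50.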

[5] = Cytotoxicity against human HepG2A16 cells by MTT assay; type: cell-based; details: HepG2A16 cells
How it was run: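 MTT viability assay on HepG2-A16 cells, giving CC50 values.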

Q: For `OC(CCN1CCN(C(c2ccccc2)c2ccccc2)CC1)c1ccc2c(c1)OCO2` (stereo not given), which IC50 (Plasmodium falciparum [1]) is on record?
A: The IC50 was 1660 nM.

Q: What about the solubility [2] of the same molecule?
A: Its solubility is “Insoluble”.

Q: What about the IC50 (Plasmodium falciparum [3]) of the same molecule?
A: The IC50 was 1440 nM.

Q: And the selectivity ratio [4]?
A: The selectivity ratio was 25.

Q: And the CC50 [5]?
A: Its CC50 is 36100 nM.

Q: What does the source list for `COC(=O)c1ccc(C(O)CCN2CCN(C(c3ccccc3)c3ccccc3)CC2)cc1` (stereo not given)?
A: IC50 (Plasmodium falciparum [1]): 1690 nM; solubility [2]: Insoluble; IC50 (Plasmodium falciparum [3]): 1460 nM; selectivity ratio [4]: 58; CC50 [5]: 84000 nM
